Measurements taken from ChEMBL document CHEMBL2434958, “Identification of a novel series of orexin receptor antagonists with a distinct effect on sleep architecture for the treatment of insomnia” (J Med Chem, 2013).

Assays:
[1] = target: T1, Orexin receptor type 2 (Homo sapiens, UniProt O43614); assay: Antagonist activity at human OX2 receptor expressed in HEK cells assessed as inhibition of orexin A-induced Ca2+ accumulation after 1 hr by Fluo-4-AM staining-based FLIPR assay; assay type: functional, cell-based, HEK293
T1 sequence (O43614 whole entry): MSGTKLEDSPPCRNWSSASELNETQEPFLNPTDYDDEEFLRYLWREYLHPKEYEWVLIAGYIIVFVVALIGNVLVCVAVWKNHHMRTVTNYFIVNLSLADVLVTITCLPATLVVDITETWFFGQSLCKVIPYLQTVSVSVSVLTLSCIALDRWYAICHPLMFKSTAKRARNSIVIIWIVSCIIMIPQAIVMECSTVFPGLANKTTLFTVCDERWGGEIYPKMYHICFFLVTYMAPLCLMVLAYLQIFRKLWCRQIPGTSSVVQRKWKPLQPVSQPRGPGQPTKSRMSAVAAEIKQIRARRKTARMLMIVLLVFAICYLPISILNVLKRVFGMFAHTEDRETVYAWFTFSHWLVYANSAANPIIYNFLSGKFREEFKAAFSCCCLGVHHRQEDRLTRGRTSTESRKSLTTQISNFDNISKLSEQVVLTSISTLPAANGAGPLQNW
Procedure, shortened: (§1)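 Recombinant CHO or HEK cells expressing human OX1R or OX2R, serum-deprived overnight in HEPES buffer pH 7.4 with 1% BSA. Cells were loaded with 2 μM Fluo4-AM plus 0.1 mM probenecid for 1 h. Compound (up to eight concentrations, usually 10⁻⁹–10⁻⁵ M) was added first, then submaximal orexin A 1 h later. Curves run in triplicate; pKi from IC50 by Cheng–Prusoff.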

[2] = target: T2, Orexin/Hypocretin receptor type 1 (Homo sapiens, UniProt O43613); assay: Antagonist activity at human OX1 receptor expressed in CHO cells assessed as inhibition of orexin A-induced Ca2+ accumulation after 1 hr by Fluo-4-AM staining-based FLIPR assay; assay type: functional, cell-based; procedure, shortened: as §1
T2 sequence (O43613 whole entry): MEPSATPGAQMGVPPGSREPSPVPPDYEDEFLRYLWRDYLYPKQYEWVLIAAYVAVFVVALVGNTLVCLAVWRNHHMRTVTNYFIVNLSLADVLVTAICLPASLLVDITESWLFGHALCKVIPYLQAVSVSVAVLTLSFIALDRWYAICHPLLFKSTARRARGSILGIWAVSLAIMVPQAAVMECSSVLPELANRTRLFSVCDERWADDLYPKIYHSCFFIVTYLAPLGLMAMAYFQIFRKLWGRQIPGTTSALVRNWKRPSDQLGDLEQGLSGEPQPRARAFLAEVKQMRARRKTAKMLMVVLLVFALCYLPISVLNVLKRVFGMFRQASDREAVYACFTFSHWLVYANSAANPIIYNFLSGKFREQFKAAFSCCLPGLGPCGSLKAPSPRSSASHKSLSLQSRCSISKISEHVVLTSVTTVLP

SMILES	Ki [1] [nM]	Ki [2] [nM]	pIC50 ([2]; cho)
Cc1ccnc(N2CCC3(CCCN(Cc4c[nH]c5ccccc45)C3=O)CC2)n1	26.9	1410	–
O=C1CCCC2(CCN(c3nc4ccccc4o3)CC2)N1Cc1cccc2[nH]ccc12	3.16	18.6	–
Cc1cc(C)nc(N2CCC3(CCCN(Cc4c[nH]c5ncccc45)C3=O)CC2)n1	16.2	1320	–
Cc1ccc(C)c(CN2C(=O)CCCC23CCN(c2cnc4ccccc4n2)CC3)c1	12.9	58.9	–
Cc1cc(C)nc(N2CCC3(CCCN(Cc4[nH]nnc4-c4ccccc4)C3=O)CC2)n1	1.17	708	–
Cc1cc(C)nc(N2CCC3(CCCN(Cc4cn(C)c5ccccc45)C3=O)CC2)n1	20.9	1450	–
COc1ccc2[nH]cc(CN3CCCC4(CCN(c5nc(C)cc(C)n5)CC4)C3=O)c2c1	0.166	20.4	–
Cc1cc(C)nc(N2CCC3(CCCN(Cc4nn(C)cc4-c4ccccc4)C3=O)CC2)n1	17.4	813	–
Cc1cc(C)nc(N2CCC3(CCCN(Cc4c[nH]c5ccccc45)C3=O)CC2)n1	6.92	661	–
O=C1N(Cc2c[nH]c3ccccc23)CCCC12CCN(c1ncccn1)CC2	550	–	> 5
Cc1cc(C)nc(N2CCC3(CCCN(Cc4n[nH]cc4-c4ccccc4)C3=O)CC2)n1	3.89	776	–
